Test results taken from ChEMBL document CHEMBL4513216, “Probing the Open Global Health Chemical Diversity Library for Multistage-Active Starting Points for Next-Generation Antimalarials” (ACS Infect Dis, 2020).

Assay: Toxicity liver stage against HepG2, at 10uM
Type: cell-based
Parameters: test concentration 10 uM, cell line HepG2-A16-CD81EGFP
Details: human, HepG2-A16-CD81EGFP cells; read-out: INHIBITION
Method in brief: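 Uninfected HepG2-A16-CD81EGFP cells, 3 × 10^3 per well, 1536-well, plated on prespotted compound at 10 μM final, parasite-free screening media added to match infected plates; puromycin 10 μM positive, DMSO 0.5% negative; run in parallel with 48 h PbLuc assay at 37 °C, 5% CO2; viability by CellTiter-Glo luminescence, normalized to controls.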

| SMILES | cytotoxicity at 10 µM |
| --- | --- |
| CCCc1ccc2oc(C(=O)N3CCN(CCC(N)=O)CC3)c(C)c2c1 | 0.424% |
| CCCn1nnnc1COc1cc(OC)ccc1C(=O)OC | -2.04% |
| O=C(NC[C@H]1OC[C@@H](NC2CCC2)[C@@H]1O)c1cccs1 | 1.76% |
| c1ccc(-c2nnc([C@H]3CCN(C4CCOCC4)C3)o2)cc1 | -1.05% |
| COCCNC(=O)c1cccnc1Sc1cc(OC)ccc1OC | 0.734% |
| Cc1ccc(-c2nnc(CN3CCN(c4ccccn4)CC3)o2)cc1 | -5.34% |
| CN1CC[C@H](N(C)Cc2ccccc2)C[C@H](O)C1 | -0.895% |
| O=S(=O)(NCC(O)c1cccs1)c1ccccc1Cl (stereo not given) | -67% |
| Cc1ccnc(OC[C@]23COC[C@H]2CN(C(=O)c2ncccn2)C3)n1 | -3.18% |
| CCOCC1CN(C(=O)c2ccco2)Cc2cnn(C)c21 (stereo not given) | 6.14% |
| Cc1ccc(N2CCc3ncc(CNc4ccccn4)n3CC2)nn1 | 5.41% |
| O=C(O)c1nnn(-c2ccc(C(F)(F)F)cc2)c1-c1ccncc1 | 7.33% |
| CCOCCCNC(=O)CN(c1ccc(C)c(C)c1)S(C)(=O)=O | 7.74% |
| COc1ccc(C2=Nn3c(CCCN)nnc3-c3ccccc3C2)cc1 | 3.07% |
| O[C@@H]1C[C@H]2CN(Cc3ccccc3)[C@H](Cc3ccccc3)CN2C1 | -0.658% |
| CC(C)C(Sc1cccs1)C(=O)NCc1cccnc1 (stereo not given) | -5.15% |
| COc1ccccc1CN(CC1CCCO1)C(=O)c1csnn1 (stereo not given) | -0.636% |
| Cc1cc(NC(C)c2n[nH]c(C)n2)n2nc(C)c(C)c2n1 (stereo not given) | -11.4% |
| CC(C)=CCCC1(C)CCC(=O)N(CCNc2nc(C)cc(=O)[nH]2)C1 (stereo not given) | 3.18% |
| COc1ccccc1C(=O)C1CCCN(c2cc(C#N)ccn2)C1 (stereo not given) | 7.56% |
| COc1nc(C)c(C(=O)N2CCC(C(O)Cc3ccccc3)CC2)s1 (stereo not given) | 4.18% |
| NC1(C(=O)N2CCC(c3cc(-c4ccccc4Cl)n[nH]3)CC2)CCC1 | -3.66% |
| Cc1ccc(C(=O)N2CC(Oc3ccccc3C)C2)s1 | 17.1% |

| SMILES | cytotoxicity at 10 µM |
| --- | --- |
| CCc1nccn1CCCNC(=O)CN1CCN(c2ncccn2)CC1 | -7.54% |
| CSc1ccc(CN(CCO)C(=O)CCNC(C)=O)cc1 | 5.42% |
| Cc1ccc(OCC2CCCN(C(=O)CCn3ccccc3=O)C2)cc1 (stereo not given) | -4.27% |
| CC(C)(CN1CCC(Cc2ccc(C(=O)O)cc2)C1)N1CCOCC1 (stereo not given) | 2.17% |
| CC(Cc1cn(CCc2n[nH]c(=O)[nH]2)nn1)c1ccccc1 (stereo not given) | -0.591% |
| Cc1nnsc1CN(C)C(=O)c1ccc(CSc2nnc[nH]2)o1 | -3.33% |
| Cn1cc(Cl)cc1C(=O)N1CCC2(CCCN(CC3CC3)C2=O)C1 (stereo not given) | 1.96% |
| Cc1nc2c(c(N3CCC(CCn4cccn4)CC3)n1)CCNCC2 | 4.3% |
| CCS(=O)(=O)N[C@H]1CN(CC(C)(C)N2CCOCC2)C[C@@H]1C1CC1 | 1.04% |
| CC(C)=CCN1C[C@@H]2CN(C(=O)c3cnccc3C)C[C@]2(C(=O)O)C1 | 2.85% |
| Cc1cc(C(F)(F)F)cc(=O)n1CCn1cc(Cl)cn1 | 0.382% |
| CC(C)(C)N1CC(C(=O)N2CC(Oc3ccc(F)cc3)C2)CC1=O (stereo not given) | 1.88% |
| c1ccc(C2CCCN(Cc3cc4n(n3)CCNC4)CC2)cc1 (stereo not given) | 1.9% |
| Cc1ccc(OCC2CCCN(C(=O)Cn3ccccc3=O)C2)cc1 (stereo not given) | 0.55% |
| COCCN1CCCC(c2nc3c([nH]2)CC(C)(C)CNC3=O)C1 (stereo not given) | -11.6% |
| Cc1cccnc1NCCNC(=O)[C@H]1CNC[C@@H](C(=O)N2CCCC2)C1 | -11.3% |
| COc1ncccc1C(=O)NCC(C)Oc1cccnc1 (stereo not given) | -8.45% |
| COCCN(C)C(=O)Cn1cccc(OC)c1=O | -14.8% |
| Cc1cnn(CCNCC(=O)NCc2ccccc2)c1 | -4.25% |
| Cc1c[nH]nc1C1CCCN1Cc1nccn1C (stereo not given) | -3.34% |
| NCCc1c(-c2ccccc2)[nH][nH]c1=O | 5.95% |
| Cc1cccc(CN2CC[C@@H]3[C@@H](CO[C@H]3CNc3ncccn3)C2)n1 | -5.55% |
